These results are taken from ChEMBL document CHEMBL2163266, “3,3'-Disubstituted bipolar biphenyls as inhibitors of nuclear receptor coactivator binding” (Bioorg Med Chem Lett, 2012).

In general, inhibition refers to the relative decrease from the control value, in per cent.

The source made the active and inactive calls. No cut-off for these calls is given here. A value given as a limit tells only on which side of the number the result lay.

Data set [1] has as its target T1, Estrogen receptor (Homo sapiens) (UniProt P03372).
T1 sequence (whole entry): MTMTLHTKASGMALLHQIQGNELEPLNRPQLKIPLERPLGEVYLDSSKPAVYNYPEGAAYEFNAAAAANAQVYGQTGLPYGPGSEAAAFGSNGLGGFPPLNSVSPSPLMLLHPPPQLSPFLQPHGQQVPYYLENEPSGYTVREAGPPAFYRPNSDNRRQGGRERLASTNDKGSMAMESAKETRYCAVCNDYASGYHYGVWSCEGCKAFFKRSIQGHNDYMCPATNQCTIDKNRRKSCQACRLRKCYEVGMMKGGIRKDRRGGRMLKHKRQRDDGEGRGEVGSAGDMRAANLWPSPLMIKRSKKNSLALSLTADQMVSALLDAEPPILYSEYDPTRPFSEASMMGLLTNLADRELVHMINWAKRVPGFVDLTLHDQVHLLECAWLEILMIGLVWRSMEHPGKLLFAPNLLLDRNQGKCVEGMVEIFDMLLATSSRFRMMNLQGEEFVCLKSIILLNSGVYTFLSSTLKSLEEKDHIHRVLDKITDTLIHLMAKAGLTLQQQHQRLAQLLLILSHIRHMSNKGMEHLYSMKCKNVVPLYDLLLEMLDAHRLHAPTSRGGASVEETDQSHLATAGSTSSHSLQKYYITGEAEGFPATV
The experiment in a line: Antagonist activity at ERalpha co-activator binding domain expressed in human HepG2 cells assessed as inhibition of E2-induced […] LXXLL2 binding measured as decrease in […] activity after 40 hrs by luciferase reporter gene assay. Format: cell-based. On the set-up: concentration or dose not given beside the values. In short, it runs like this: (§1)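 HepG2 cells co-transfected with VP16-ERα, pM-GRIP1-LXXLL2, the 5xGal4-Luc3 reporter and a pCMV-β-gal normalization control. Serial twofold dilutions given with or without 1 nM estradiol, 40 h, then reporter read. Scored as >50% increase or decrease in reporter activity within concentration bands (<20, 20–50, >50 µM); <20% change scored 0.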
(In general: Reporter assays use an easily measured gene product as a stand-in for the process of interest.)

The target in data set [2] is T1, Estrogen receptor (Homo sapiens). The experiment in a line: Agonist activity at ERalpha co-activator binding domain expressed in human HepG2 cells assessed as […] LXXLL2 binding measured as […] activity at <20 uM. Format: cell-based. In short, it runs like this:
as §1

Another data set concerns CV-1. As to the kind of experiment: Cytotoxicity against african green monkey CV1 cells at >50 uM. It is filed as cell-based. The conditions noted are these: chlorocebus aethiops.
Data set [3] addresses T1, Estrogen receptor (Homo sapiens). The experiment in a line: Antagonist activity at ERalpha co-activator binding domain expressed in human HepG2 cells assessed as inhibition of E2-induced […] LXXLL2 binding measured as decrease in […] activity at 20 to 50 uM after 40 hrs by luciferase reporter gene assay. Format: cell-based. Summed up:
as §1

For data set [4] the target is unchanged. As to the kind of experiment: Antagonist activity at ERalpha in human MCF7 cells assessed as reduction in E2-induced PR expression at 20 uM incubated for 2 hrs prior to E2-induction measured after 14 hrs by qPCR analysis. It is filed as functional, cell-based. Details: scale not given: the % may be the effect or the level left. In short, it runs like this:
(§2)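 MCF-7 (ER+) cells pretreated 2 h with 20 µM compound, then exposed to vehicle or estradiol for 14 h before target gene expression was measured.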
(In general: In qPCR the cycle at which signal appears reflects the starting amount.)

Data set [5] concerns MCF7. The experiment in a line: Effect on E2-induced IDH3A expression in human MCF7 cells at 20 uM incubated for 2 hrs measured after 14 hrs by qPCR analysis. It is filed as functional, cell-based. Summed up: as §2
The target in data set [6] is T1, Estrogen receptor (Homo sapiens). As to the kind of experiment: Agonist activity at ERalpha in human MCF7 cells assessed as increase in PS2 expression at 20 uM incubated for 2 hrs measured after 14 hrs by qPCR analysis relative to E2. It is filed as functional, cell-based. Summed up:
as §2

Data set [7] shares this target. The experiment in a line: Agonist activity at ERalpha in human MCF7 cells assessed as increase in SDF1 expression at 20 uM incubated for 2 hrs measured after 14 hrs by qPCR analysis relative to E2. It is filed as functional, cell-based. Summed up: as §2
The target is the same in data set [8]. As to the kind of experiment: Antagonist activity at ERalpha in human MCF7 cells assessed as reduction in E2-induced SDF1 expression at 20 uM incubated for 2 hrs prior to E2-induction measured after 14 hrs by qPCR analysis. On the set-up: scale not given: the % may be the effect or the level left. Format: functional, cell-based. Summed up:
as §2

For data set [9] the target is unchanged. As to the kind of experiment: Binding affinity to ERalpha co-activator binding domain by TR-FRET assay. In general terms: In TR-FRET formats the signal depends on donor and acceptor labels being close together.
For data set [10], the system named is MCF7. As to the kind of experiment: Effect on IDH3A expression in human MCF7 cells at 20 uM incubated for 2 hrs measured after 14 hrs by qPCR analysis relative to E2. It is filed as functional, cell-based. In short, it runs like this: as §2
Data set [11] deals with T1, Estrogen receptor (Homo sapiens). As to the kind of experiment: Agonist activity at ERalpha in human MCF7 cells assessed as increase in PR expression at 20 uM incubated for 2 hrs measured after 14 hrs by qPCR analysis relative to E2. It is filed as functional, cell-based. In short, it runs like this: as §2
Data set [12] has the same target. The experiment in a line: Antagonist activity at ERalpha in human MCF7 cells assessed as reduction in E2-induced PS2 expression at 20 uM incubated for 2 hrs prior to E2-induction measured after 14 hrs by qPCR analysis. Format: functional, cell-based. Details: scale not given: the % may be the effect or the level left. Summed up: as §2
Data set [13] has the same target. The experiment in a line: Antagonist activity at ERalpha co-activator binding domain in human Hec1 cells assessed as inhibition of co-activator binding by reporter gene assay. It is filed as cell-based.
Data set [14] has the same target. As to the kind of experiment: Activity at ERalpha in human MCF7 cells assessed as increase in E2-induced PR expression at 20 uM incubated for 2 hrs prior to E2-induction measured after 14 hrs by qPCR analysis. Format: cell-based. Summed up: as §2
For data set [15] the target is unchanged. As to the kind of experiment: Activity at ERalpha in human MCF7 cells assessed as increase in E2-induced PS2 expression at 20 uM incubated for 2 hrs prior to E2-induction measured after 14 hrs by qPCR analysis. Format: cell-based. In short, it runs like this:
as §2

A further data set concerns HepG2. As to the kind of experiment: Cytotoxicity against human HepG2 cells expressing ERalpha co-activator binding domain at >50 uM. It is filed as cell-based.

Regarding `CCOC(=O)COc1ccc(-c2ccc(O)c(Cc3ccccc3)c2)cc1Cc1ccccc1`, the Activity in [1] was less than 20%.

Take `CCOC(=O)COc1ccc(-c2ccc(O)cc2)cc1`: the Activity in [1] was less than 20%; in data set [2] it was greater than 50%.

As for `CCOC(=O)COc1ccc(-c2ccc(OCCN(C)C)c(C(C)(C)C)c2)cc1C(C)(C)C`, the Activity is less than 20% in data set [1] and “Toxic” with CV-1.

Take `CCOC(=O)COc1ccc(-c2ccc(OCCN(C)C)cc2)cc1`: the Activity is less than 20% in [1] and greater than 50% in [2].

For the compound `CCOC(=O)COc1ccc(-c2ccc(O)c(C(C)CC)c2)cc1C(C)CC` (stereo unspecified), in data set [3], the inhibition is greater than 50%. Also, the Activity result with CV-1 is given as “Toxic”.

For the compound `CCC(C)c1cc(-c2ccc(OCC(=O)O)c(C(C)CC)c2)ccc1OCCN(C)C` (stereo unspecified), the Activity in data set [4], in data set [8] and in data set [12] was greater than 20% each time. Further, the outcome (in the data set with MCF7 [5]; in [6]; in data set [7]; in the data set on MCF7 [10]; in [11]) was inactive. For the same compound, in [9], the outcome was Active. Also, in [13], the inhibition entry was “Active”.

For the compound `CN(C)CCOc1ccc(-c2ccc(OCC(=O)O)c(C(C)(C)C)c2)cc1C(C)(C)C`, the Activity in data set [14], in data set [6], in data set [7], in data set [8], in [15] and in data set [11] was greater than 20% each time. Moreover, the result in the data set with MCF7 [5] and in the data set on MCF7 [10] was inactive. Also, the result in data set [9] was Active. The inhibition entry in [13] is “Active”.

Take `CN(C)CCOc1ccc(-c2ccc(OCC(=O)O)c(Cc3ccccc3)c2)cc1Cc1ccccc1`: the inhibition in data set [3] was greater than 50%. For the same compound, the Activity in data set [4] and in [8] was greater than 20% in each case. In addition, the result (in the data set on MCF7 [5]; in data set [6]; in data set [7]; in the data set on MCF7 [10]; in data set [11]; in data set [12]) was inactive. The result in data set [9] was Active. Also, the inhibition entry in [13] was “Active”.

As for `CCOC(=O)COc1ccc(-c2ccc(OCCN(C)C)c(Cc3ccccc3)c2)cc1Cc1ccccc1`, in the data set on CV-1, the Activity result is “Toxic”.

Consider `CCOC(=O)COc1ccc(-c2ccc(OCCN(C)C)c(C(C)CC)c2)cc1C(C)CC` (stereo unspecified), for which the figures for the Activity result (in the data set on HepG2; in data set [2]; in the data set with CV-1) were “Toxic”, greater than 50% and “Toxic”, respectively.

As for `CCOC(=O)COc1ccc(-c2ccc(O)c(C(C)(C)C)c2)cc1C(C)(C)C`, the Activity in [1] is less than 20%; in [2] it was greater than 50%.

As to `CCOC(=O)COc1ccc(-c2ccc(O)c(C(C)C)c2)cc1C(C)C`, the inhibition in [3] was greater than 50%. In addition, in the data set on CV-1, the Activity result is on record as “Toxic”.

Consider `CCOC(=O)COc1ccc(-c2ccc(OCCN(C)C)c(C(C)C)c2)cc1C(C)C`, for which the Activity in [1] is less than 20%.

For `CC(C)c1cc(-c2ccc(OCC(=O)O)c(C(C)C)c2)ccc1OCCN(C)C`, the Activity is greater than 20% in [4], less than 20% in [1] and greater than 20% in data set [8]. Moreover, the result (in the data set with MCF7 [5]; in [6]; in data set [7]; in the data set with MCF7 [10]; in data set [11]; in data set [12]) was inactive. Also, in [9], the outcome was Active. For the same compound, the inhibition result in [13] is “Active”.

Consider `CN(C)CCOc1ccc(-c2ccc(OCC(=O)O)cc2)cc1`, for which the Activity was greater than 20% in [4]; greater than 20% in data set [6]; greater than 20% in data set [7]; less than 20% in data set [1]; greater than 20% in [8]; greater than 20% in [11]. Further, the result (in the data set on MCF7 [5]; in the data set with MCF7 [10]; in data set [12]) was inactive. Also, the result in [9] was Active. The inhibition entry in data set [13] is “Active”.
